From ChEMBL document CHEMBL1153955, “Indolylarylsulfones bearing natural and unnatural amino acids. Discovery of potent inhibitors of HIV-1 non-nucleoside wild type and resistant mutant strains reverse transcriptase and coxsackie B4 virus” (J Med Chem, 2009)

Columns and labels:
Influenza A virus [1] = assay: Antiviral activity against influenza H1N1 virus in MDCK cells assessed as reduction of virus-induced cytopathicity by MTS method; format: functional, organism-based; conditions: Influenza A virus, H1N1, MDCK
Human alphaherpesvirus 1 [2] = assay: Antiviral activity against HSV1 KOS in human HEL cells assessed as protection against virus-induced cytopathicity; format: functional, organism-based; conditions: Human alphaherpesvirus 1, KOS
Felid alphaherpesvirus 1 = assay: Antiviral activity against Feline herpesvirus in feline […] cells assessed as inhibition of virus-induced cytopathicity; format: functional, organism-based
Human respirovirus 3 = assay: Antiviral activity against Parainfluenza virus type 3 in african green monkey Vero cells assessed as protection against virus-induced cytopathicity; format: functional, organism-based; conditions: Human respirovirus 3, Vero
In short: (§1)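 Confluent cell monolayers inoculated with 100 CCID₅₀ virus. After 1-2 h adsorption, residual virus removed and cultures incubated with varying compound concentrations. Cytopathicity scored once it reached completion in untreated infected controls. EC₅₀ = dose reducing virus-induced cytopathogenicity by 50%.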

Vaccinia virus = assay: Antiviral activity against Vaccinia virus Lederle in human HEL cells assessed as protection against virus-induced cytopathicity; format: functional, organism-based; conditions: Orthopoxvirus vaccinia
[3] = test system: Vesicular stomatitis virus; assay: Antiviral activity against VSV in human HEL cells assessed as protection against virus-induced cytopathicity; format: functional, organism-based
Punta Toro virus = assay: Antiviral activity against Punta Toro virus in african green monkey Vero cells assessed as protection against virus-induced cytopathicity; format: functional, organism-based; in short: as §1
[4] = test system: Human immunodeficiency virus 2; assay: Antiviral activity against HIV2 ROD in human CEM cells assessed as protection against virus-induced cytopathicity after 4 days; format: functional, organism-based; conditions: Human immunodeficiency virus 2, ROD, CCRF-CEM, 96 h
In short: (§2)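 CEM cells (~3 × 10⁵ cells/mL) infected with ~100 CCID₅₀ per mL of HIV-1 (IIIB) or HIV-2 (ROD), then seeded into wells containing compound dilutions. After 4 days at 37 °C, syncytium (giant cell) formation was examined microscopically. EC₅₀ = concentration protecting CEM cells from HIV cytopathicity by 50%.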

Feline coronavirus = assay: Antiviral activity against Feline coronavirus in feline […] cells assessed as inhibition of virus-induced cytopathicity; format: functional, organism-based; conditions: Alphacoronavirus 1
[5] = Cytotoxicity against feline CRFK cells by MTS assay; format: cell-based, Felis catus; conditions: cat
[6] = molecular target: Human immunodeficiency virus type 1 reverse transcriptase (Human immunodeficiency virus 1, UniProt Q72547, L100I); assay: Inhibition of HIV1 reverse transcriptase p66/p51 L100I mutant; conditions: read-out: IC50
In short: (§3)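 Substrate was 0.5 µg poly(rA)/oligo(dT) 10:1 (0.3 µM 3′-OH ends) with 10 µM [³H]dTTP, at 37 °C. Acid-precipitable radioactivity was counted on GF/C filters after TCA washes.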

CCRF-CEM = assay: Antiproliferative activity against human CEM cells after 3 days; format: cell-based; conditions: 72 h
In short: (§4)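 Cells seeded at 5 × 10⁴ to 7.5 × 10⁴ cells/200 µL with or without serial compound dilutions; incubated at 37 °C for 2 days (L1210) or 3 days (Molt4/C8, CEM). Cell numbers counted with a Coulter counter. CC₅₀ = concentration reducing proliferation by 50% versus untreated controls, read from plots of cell number (% of control) against concentration. Means of at least two independent experiments.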

[7] = test system: Vesicular stomatitis virus; assay: Antiviral activity against VSV in human HeLa cells assessed as protection against virus-induced cytopathicity; format: functional, organism-based
[8] = test system: Mammalian orthoreovirus 1; assay: Antiviral activity against Reovirus 1 in african green monkey Vero cells assessed as protection against virus-induced cytopathicity; format: functional, organism-based; conditions: Mammalian orthoreovirus 1, Vero; in short: as §1
[9] = Cytotoxicity against human HeLa cells assessed as drug level causing microscopically detectable alteration of normal cell morphology after 3 days; format: cell-based
In short: (§5)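 Serial compound dilutions added to confluent HeLa or Vero monolayers. MCC = minimum concentration causing microscopically detectable alteration of cell morphology after 3 days of incubation.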

[10] = Cytotoxicity against MDCK cells assessed as drug level causing microscopically detectable alteration of normal cell morphology; format: cell-based, Canis lupus familiaris; conditions: dog
Influenza A virus [11] = assay: Antiviral activity against influenza H1N1 virus in MDCK cells assessed as reduction of virus-induced cytopathicity by visual cytopathic effect scoring method; format: functional, organism-based
Influenza A virus H3N2 [12] = assay: Antiviral activity against influenza H3N2 virus in MDCK cells assessed as reduction of virus-induced cytopathicity by visual cytopathic effect scoring method; format: functional, organism-based
[13] = Cytotoxicity against human HEL cells assessed as drug level causing microscopically detectable alteration of normal cell morphology after 3 days; format: cell-based
Influenza B virus [14] = assay: Antiviral activity against influenza B virus in MDCK cells assessed as reduction of virus-induced cytopathicity by MTS method; format: functional, organism-based
Coxsackievirus B4 [15] = assay: Antiviral activity against Coxsackievirus B4 in human HeLa cells assessed as protection against virus-induced cytopathicity; format: functional, organism-based; conditions: Enterovirus B; in short: as §1
[16] = molecular target: Human immunodeficiency virus type 1 reverse transcriptase (Human immunodeficiency virus 1, UniProt Q72547); assay: Inhibition of HIV1 reverse transcriptase p66/p51; conditions: read-out: IC50
Influenza A virus H3N2 [17] = assay: Antiviral activity against influenza H3N2 virus in MDCK cells assessed as reduction of virus-induced cytopathicity by MTS method; format: functional, organism-based
[18] = test system: Human immunodeficiency virus 1; assay: Antiviral activity against HIV1 3B in human CEM cells assessed as protection against virus-induced cytopathicity after 4 days; format: functional, organism-based; conditions: Human immunodeficiency virus 1, 3B, CCRF-CEM, 96 h; in short: as §2
[19] = molecular target: Human immunodeficiency virus type 1 reverse transcriptase (Human immunodeficiency virus 1, UniProt Q72547, Y181I); assay: Inhibition of HIV1 reverse transcriptase p66/p51 Y181I mutant; conditions: read-out: IC50; in short: as §3
[20] = test system: Respiratory syncytial virus; assay: Antiviral activity against RSV Long in human HeLa cells assessed as protection against virus-induced cytopathicity; format: functional, organism-based; in short: as §1
Coxsackievirus B4 [21] = assay: Antiviral activity against Coxsackievirus B4 in african green monkey Vero cells assessed as protection against virus-induced cytopathicity; format: functional, organism-based; conditions: Enterovirus B; in short: as §1
Human alphaherpesvirus 1 [22] = assay: Antiviral activity against thymidine kinase deficient and acyclovir resistant HSV1 KOS in human HEL cells assessed as protection against virus-induced cytopathicity; format: functional, organism-based; conditions: Human alphaherpesvirus 1, KOS
Human alphaherpesvirus 2 = assay: Antiviral activity against HSV2 G in human HEL cells assessed as protection against virus-induced cytopathicity; format: functional, organism-based; conditions: Human alphaherpesvirus 2, strain G; in short: as §1
Sindbis virus = assay: Antiviral activity against Sindbis virus in african green monkey Vero cells assessed as protection against virus-induced cytopathicity; format: functional, organism-based; in short: as §1
[23] = Cytotoxicity against MDCK cells by MTS assay; format: cell-based, Canis lupus familiaris; conditions: dog
[24] = Cytotoxicity against african green monkey Vero cells assessed as drug level causing microscopically detectable alteration of normal cell morphology after 3 days; format: cell-based; conditions: chlorocebus sabaeus; in short: as §5
[25] = molecular target: Human immunodeficiency virus type 1 reverse transcriptase (Human immunodeficiency virus 1, UniProt Q72547, K103N); assay: Inhibition of HIV1 reverse transcriptase p66/p51 K103N mutant; conditions: read-out: IC50; in short: as §3
Influenza B virus [26] = assay: Antiviral activity against influenza B virus in MDCK cells assessed as reduction of virus-induced cytopathicity by visual cytopathic effect scoring method; format: functional, organism-based
[27] = Antiproliferative activity against human Molt4/C8 cells after 3 days; format: cell-based; conditions: MOLT-4, 72 h; in short: as §4
L1210 = assay: Antiproliferative activity against mouse L1210 cells after 2 days; format: cell-based; conditions: L1210, 48 h; in short: as §4

| SMILES | EC50 (Influenza A virus [1]) [µM] | EC50 (Human alphaherpesvirus 1 [2]) [µM] | EC50 (Felid alphaherpesvirus 1) [µM] | EC50 (Human respirovirus 3) [µM] | EC50 (Vaccinia virus) [µM] | EC50 [3] [µM] | EC50 (Punta Toro virus) [µM] | EC50 [4] [µM] | EC50 (Feline coronavirus) [µM] | CC50 [5] [µM] | IC50 [6] [µM] | IC50 (CCRF-CEM) [µM] | EC50 [7] [µM] | EC50 [8] [µM] | MCC at 72 h [9] [µM] | MCC [10] [µM] | EC50 (Influenza A virus [11]) [µM] | EC50 (Influenza A virus H3N2 [12]) [µM] | MCC at 72 h [13] [µM] | EC50 (Influenza B virus [14]) [µM] | also measured |
| --- | --- | --- | --- | --- | --- | --- | --- | --- | --- | --- | --- | --- | --- | --- | --- | --- | --- | --- | --- | --- | --- |
| Cc1cc(C)cc(S(=O)(=O)c2c(C(N)=O)[nH]c3ccc(Cl)c(F)c23)c1 | > 4 | > 20 | > 100 | > 100 | > 20 | > 20 | > 100 | > 10 | > 100 | > 100 | 0.002 | > 28 | > 100 | > 100 | > 100 | 20 | > 4 | > 4 | > 100 | > 4 | EC50 (Coxsackievirus B4 [15]): 27 µM; IC50 [16]: 0.003 µM; EC50 (Influenza A virus H3N2 [17]): > 4 µM; EC50 [18]: 0.001 µM; IC50 [19]: 0.029 µM; EC50 [20]: > 100 µM; EC50 (Coxsackievirus B4 [21]): 100 µM; EC50 (Human alphaherpesvirus 1 [22]): > 20 µM; EC50 (Human alphaherpesvirus 2): > 20 µM; EC50 (Sindbis virus): > 100 µM; CC50 [23]: 40.6 µM; MCC at 72 h [24]: > 100 µM; IC50 [25]: 0.006 µM; EC50 (Influenza B virus [26]): > 4 µM; IC50 [27]: 14 µM; IC50 (L1210): 46 µM |
| Cc1cc(C)cc(S(=O)(=O)c2c(C(=O)NC(C)CS(N)(=O)=O)[nH]c3ccc(Cl)c(F)c23)c1 (configuration not stated) | > 4 | > 4 | > 4 | > 20 | > 4 | > 4 | > 20 | > 10 | > 4 | 15 | 0.267 | 16 | > 4 | > 20 | 20 | 20 | > 4 | > 4 | 20 | > 4 | EC50 (Coxsackievirus B4 [15]): > 4 µM; IC50 [16]: 0.036 µM; EC50 (Influenza A virus H3N2 [17]): > 4 µM; EC50 [18]: 0.0039 µM; IC50 [19]: > 40 µM; EC50 [20]: > 4 µM; EC50 (Coxsackievirus B4 [21]): 12 µM; EC50 (Human alphaherpesvirus 1 [22]): > 4 µM; EC50 (Human alphaherpesvirus 2): > 4 µM; EC50 (Sindbis virus): 20 µM; CC50 [23]: 7.3 µM; MCC at 72 h [24]: 100 µM; IC50 [25]: 0.003 µM; EC50 (Influenza B virus [26]): > 4 µM; IC50 [27]: 12 µM; IC50 (L1210): 18 µM |
